Measured values taken from ChEMBL document CHEMBL3259728, “Design, synthesis and biological evaluation of some novel substituted quinazolines as antitumor agents” (2014).

Columns and labels:
Assay type in all cases: functional
M14 = assay: Growth inhibition of human M14 cells at 10 uM after 48 hrs by SRB assay; conditions: M14, 48 h, read-out: GI
Summary of the method: (§1)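 NCI-60 primary one-dose screen run at the US NCI, with human tumour lines from nine cancer types. Compound added once at 10^-5 M, followed by 48 h incubation. End point was sulforhodamine B protein staining read spectrophotometrically. Result given as percent growth of treated cells against untreated controls, reported as % growth inhibition.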

[1] = Growth inhibition of human Hs578T cells at 10 uM after 48 hrs by SRB assay; conditions: Hs-578T, read-out: GI; summary of the method: as §1
SK-OV-3 = assay: Growth inhibition of human SKOV3 cells at 10 uM after 48 hrs by SRB assay; conditions: SK-OV-3, 48 h, read-out: GI; summary of the method: as §1
NCI-H226 = assay: Growth inhibition of human NCI-H226 cells at 10 uM after 48 hrs by SRB assay; conditions: NCI-H226, 48 h, read-out: GI; summary of the method: as §1
CAKI-1 = assay: Growth inhibition of human CAKI-1 cells at 10 uM after 48 hrs by SRB assay; conditions: CAKI-1, 48 h, read-out: GI
Summary of the method: (§2)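 NCI primary one-dose screen. A single concentration of 10^-5 M was added to the cell culture, followed by 48 h incubation and an SRB protein-dye endpoint read spectrophotometrically. Results are growth percentage relative to untreated control cells, reported as % growth inhibition.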

[2] = Growth inhibition of human LOXIMVI cells at 10 uM after 48 hrs by SRB assay; conditions: LOX IMVI, read-out: GI; summary of the method: as §1
[3] = Growth inhibition of human UACC257 cells at 10 uM after 48 hrs by SRB assay; conditions: UACC-257, 48 h, read-out: GI; summary of the method: as §1
HCT-116 = assay: Growth inhibition of human HCT116 cells at 10 uM after 48 hrs by SRB assay; conditions: HCT-116, 48 h, read-out: GI; summary of the method: as §1
[4] = Growth inhibition of human OVCAR4 cells at 10 uM after 48 hrs by SRB assay; conditions: OVCAR-4, 48 h, read-out: GI; summary of the method: as §1
IGROV-1 = assay: Growth inhibition of human IGROV1 cells at 10 uM after 48 hrs by SRB assay; conditions: IGROV-1, 48 h, read-out: GI; summary of the method: as §1
NCI-H460 = assay: Growth inhibition of human NCI-H460 cells at 10 uM after 48 hrs by SRB assay; conditions: NCI-H460, 48 h, read-out: GI; summary of the method: as §1
Malme-3M = assay: Growth inhibition of human MALME-3M cells at 10 uM after 48 hrs by SRB assay; conditions: read-out: GI; summary of the method: as §1
MDA-MB-435 = assay: Growth inhibition of human MDA-MB-435 cells at 10 uM after 48 hrs by SRB assay; conditions: MDA-MB-435, 48 h, read-out: GI; summary of the method: as §1
T47D = assay: Growth inhibition of human T47D cells at 10 uM after 48 hrs by SRB assay; conditions: read-out: GI; summary of the method: as §1
[5] = Growth inhibition of human OVCAR5 cells at 10 uM after 48 hrs by SRB assay; conditions: OVCAR-5, 48 h, read-out: GI; summary of the method: as §1
[6] = Growth inhibition of human EKVX cells at 10 uM after 48 hrs by SRB assay; conditions: read-out: GI; summary of the method: as §1
MCF7 = assay: Growth inhibition of human MCF7 cells at 10 uM after 48 hrs by SRB assay; conditions: MCF7, 48 h, read-out: GI; summary of the method: as §1
SNB-19 = assay: Growth inhibition of human SNB19 cells at 10 uM after 48 hrs by SRB assay; conditions: SNB-19, 48 h, read-out: GI; summary of the method: as §1
SK-MEL-2 = assay: Growth inhibition of human SK-MEL-2 cells at 10 uM after 48 hrs by SRB assay; conditions: SK-MEL-2, 48 h, read-out: GI; summary of the method: as §1
HT-29 = assay: Growth inhibition of human HT-29 cells at 10 uM after 48 hrs by SRB assay; conditions: HT-29, 48 h, read-out: GI; summary of the method: as §1
SK-MEL-5 = assay: Growth inhibition of human SK-MEL-5 cells at 10 uM after 48 hrs by SRB assay; conditions: SK-MEL-5, 48 h, read-out: GI; summary of the method: as §1
[7] = Growth inhibition of human OVCAR8 cells at 10 uM after 48 hrs by SRB assay; conditions: OVCAR-8, 48 h, read-out: GI; summary of the method: as §1
SW-620 = assay: Growth inhibition of human SW620 cells at 10 uM after 48 hrs by SRB assay; conditions: SW-620, 48 h, read-out: GI; summary of the method: as §1
KM12 = assay: Growth inhibition of human KM12 cells at 10 uM after 48 hrs by SRB assay; conditions: KM12, 48 h, read-out: GI; summary of the method: as §1
MDA-MB-231 = assay: Growth inhibition of human MDA-MB-231 cells at 10 uM after 48 hrs by SRB assay; conditions: MDA-MB-231, 48 h, read-out: GI; summary of the method: as §1
MDA-MB-468 = assay: Growth inhibition of human MDA-MB-468 cells assessed as cell growth at 10 uM after 48 hrs by SRB assay; conditions: MDA-MB-468, 48 h, read-out: GI; summary of the method: as §1
SNB-75 = assay: Growth inhibition of human SNB75 cells at 10 uM after 48 hrs by SRB assay; conditions: SNB-75, 48 h, read-out: GI; summary of the method: as §1
HOP-62 = assay: Growth inhibition of human HOP62 cells at 10 uM after 48 hrs by SRB assay; conditions: HOP-62, 48 h, read-out: GI; summary of the method: as §1
[8] = Growth inhibition of human BT549 cells at 10 uM after 48 hrs by SRB assay; conditions: BT-549, 48 h, read-out: GI; summary of the method: as §2
A549 = assay: Growth inhibition of human A549 cells at 10 uM after 48 hrs by SRB assay; conditions: A549, 48 h, read-out: GI; summary of the method: as §2
SF-268 = assay: Growth inhibition of human SF268 cells at 10 uM after 48 hrs by SRB assay; conditions: SF-268, 48 h, read-out: GI; summary of the method: as §1
A498 = assay: Growth inhibition of human A498 cells at 10 uM after 48 hrs by SRB assay; conditions: A498, 48 h, read-out: GI; summary of the method: as §2
U-251 = assay: Growth inhibition of human U251 cells at 10 uM after 48 hrs by SRB assay; conditions: U-251, 48 h, read-out: GI; summary of the method: as §1
DU-145 = assay: Growth inhibition of human DU145 cells at 10 uM after 48 hrs by SRB assay; conditions: DU-145, 48 h, read-out: GI; summary of the method: as §1
SN12C = assay: Growth inhibition of human SN12C cells at 10 uM after 48 hrs by SRB assay; conditions: read-out: GI; summary of the method: as §1
[9] = Growth inhibition of human UACC62 cells at 10 uM after 48 hrs by SRB assay; conditions: UACC-62, 48 h, read-out: GI; summary of the method: as §1
K562 = assay: Growth inhibition of human K562 cells at 10 uM after 48 hrs by SRB assay; conditions: K562, 48 h, read-out: GI; summary of the method: as §1
[10] = Growth inhibition of human MOLT4 cells at 10 uM after 48 hrs by SRB assay; conditions: MOLT-4, 48 h, read-out: GI; summary of the method: as §1

Structure (SMILES)	inhibition of growth at 10 µM (M14)	inhibition of growth at 10 µM [1]	inhibition of growth at 10 µM (SK-OV-3)	inhibition of growth at 10 µM (NCI-H226)	inhibition of growth at 10 µM (CAKI-1)	inhibition of growth at 10 µM [2]	inhibition of growth at 10 µM [3]	inhibition of growth at 10 µM (HCT-116)	inhibition of growth at 10 µM [4]	inhibition of growth at 10 µM (IGROV-1)	inhibition of growth at 10 µM (NCI-H460)	inhibition of growth at 10 µM (Malme-3M)	inhibition of growth at 10 µM (MDA-MB-435)	inhibition of growth at 10 µM [5]	inhibition of growth at 10 µM [6]	inhibition of growth at 10 µM (MCF7)	inhibition of growth at 10 µM (SNB-19)	inhibition of growth at 10 µM (SK-MEL-2)	inhibition of growth at 10 µM (HT-29)	inhibition of growth at 10 µM (SK-MEL-5)	other results
Cc1ccc(C(=O)Nc2ccc(Cl)cc2C(=O)Nc2ccccc2)cc1	< 10%	< 10%	12%	< 10%	18%	< 10%	< 10%	< 10%	11%	< 10%	< 10%	12%	11%	14%	< 10%	11%	13%	< 10%	< 10%	13%	inhibition of growth at 10 µM (T47D): 20%; inhibition of growth at 10 µM [7]: < 10%; inhibition of growth at 10 µM (SW-620): < 10%; inhibition of growth at 10 µM (KM12): < 10%; inhibition of growth at 10 µM (MDA-MB-231): 16%; inhibition of growth at 10 µM (MDA-MB-468): 11%; inhibition of growth at 10 µM (SNB-75): 28%; inhibition of growth at 10 µM (HOP-62): 29%; inhibition of growth at 10 µM [8]: < 10%; inhibition of growth at 10 µM (A549): < 10%; inhibition of growth at 10 µM (SF-268): < 10%; inhibition of growth at 10 µM (A498): < 10%; inhibition of growth at 10 µM (U-251): 14%; inhibition of growth at 10 µM (DU-145): < 10%; inhibition of growth at 10 µM (SN12C): < 10%
Cc1ccc(C(=O)Nc2ccc(Cl)cc2C(=O)Nc2ccccn2)cc1	< 10%	< 10%	< 10%	< 10%	20%	< 10%	< 10%	< 10%	22%	14%	< 10%	< 10%	19%	< 10%	12%	19%	< 10%	< 10%	14%	39%	inhibition of growth at 10 µM [9]: 16%; inhibition of growth at 10 µM (T47D): 20%; inhibition of growth at 10 µM [7]: < 10%; inhibition of growth at 10 µM (SW-620): < 10%; inhibition of growth at 10 µM (KM12): 11%; inhibition of growth at 10 µM (MDA-MB-231): < 10%; inhibition of growth at 10 µM (MDA-MB-468): 11%; inhibition of growth at 10 µM (SNB-75): 24%; inhibition of growth at 10 µM (HOP-62): < 10%; inhibition of growth at 10 µM [8]: < 10%; inhibition of growth at 10 µM (A549): 13%; inhibition of growth at 10 µM (SF-268): 13%; inhibition of growth at 10 µM (A498): 39%; inhibition of growth at 10 µM (K562): 35%; inhibition of growth at 10 µM (U-251): < 10%; inhibition of growth at 10 µM (DU-145): 11%; inhibition of growth at 10 µM (SN12C): < 10%
Cc1ccc(-c2nc3ccc(Cl)cc3c(=O)n2NC(=O)CN)cc1	11%	< 10%	< 10%	11%	14%	< 10%	< 10%	11%	< 10%	< 10%	< 10%	< 10%	< 10%	11%	22%	12%	< 10%	< 10%	12%	< 10%	inhibition of growth at 10 µM [9]: < 10%; inhibition of growth at 10 µM [7]: < 10%; inhibition of growth at 10 µM (SW-620): < 10%; inhibition of growth at 10 µM (KM12): < 10%; inhibition of growth at 10 µM (MDA-MB-231): < 10%; inhibition of growth at 10 µM (MDA-MB-468): < 10%; inhibition of growth at 10 µM (SNB-75): 15%; inhibition of growth at 10 µM (HOP-62): 15%; inhibition of growth at 10 µM [8]: < 10%; inhibition of growth at 10 µM (A549): < 10%; inhibition of growth at 10 µM (SF-268): < 10%; inhibition of growth at 10 µM [10]: < 10%; inhibition of growth at 10 µM (K562): < 10%; inhibition of growth at 10 µM (U-251): < 10%; inhibition of growth at 10 µM (DU-145): < 10%; inhibition of growth at 10 µM (SN12C): < 10%
Cc1ccc(C2=Nc3ccc(Cl)cc3C3=NNCC(=O)NN23)cc1	< 10%	< 10%	< 10%	< 10%	14%	< 10%	< 10%	< 10%	< 10%	< 10%	< 10%	< 10%	< 10%	< 10%	12%	< 10%	< 10%	< 10%	< 10%	< 10%	inhibition of growth at 10 µM [9]: < 10%; inhibition of growth at 10 µM [7]: < 10%; inhibition of growth at 10 µM (SW-620): < 10%; inhibition of growth at 10 µM (KM12): < 10%; inhibition of growth at 10 µM (MDA-MB-231): 11%; inhibition of growth at 10 µM (MDA-MB-468): 11%; inhibition of growth at 10 µM (SNB-75): < 10%; inhibition of growth at 10 µM (HOP-62): < 10%; inhibition of growth at 10 µM [8]: < 10%; inhibition of growth at 10 µM (A549): 11%; inhibition of growth at 10 µM (SF-268): < 10%; inhibition of growth at 10 µM [10]: < 10%; inhibition of growth at 10 µM (A498): 34%; inhibition of growth at 10 µM (K562): < 10%; inhibition of growth at 10 µM (U-251): < 10%; inhibition of growth at 10 µM (DU-145): < 10%; inhibition of growth at 10 µM (SN12C): < 10%
